According to ChEMBL document CHEMBL4251575, “Design, synthesis, and biological evaluation of 1,3-diarylisoquinolines as novel topoisomerase I catalytic inhibitors” (Eur J Med Chem, 2018):
Counter-ions that a name gives are not always drawn.

Assays:
[1] = biological target: T1, DNA topoisomerase 1 (Homo sapiens) (UniProt P11387); assay: Inhibition of human recombinant DNA topoisomerase 1-mediated DNA relaxation at 100 uM incubated for 30 mins using pBR322 DNA substrate by ethidium bromide dye-based agarose gel electrophoresis relative to control camptothecin
T1 sequence (whole entry): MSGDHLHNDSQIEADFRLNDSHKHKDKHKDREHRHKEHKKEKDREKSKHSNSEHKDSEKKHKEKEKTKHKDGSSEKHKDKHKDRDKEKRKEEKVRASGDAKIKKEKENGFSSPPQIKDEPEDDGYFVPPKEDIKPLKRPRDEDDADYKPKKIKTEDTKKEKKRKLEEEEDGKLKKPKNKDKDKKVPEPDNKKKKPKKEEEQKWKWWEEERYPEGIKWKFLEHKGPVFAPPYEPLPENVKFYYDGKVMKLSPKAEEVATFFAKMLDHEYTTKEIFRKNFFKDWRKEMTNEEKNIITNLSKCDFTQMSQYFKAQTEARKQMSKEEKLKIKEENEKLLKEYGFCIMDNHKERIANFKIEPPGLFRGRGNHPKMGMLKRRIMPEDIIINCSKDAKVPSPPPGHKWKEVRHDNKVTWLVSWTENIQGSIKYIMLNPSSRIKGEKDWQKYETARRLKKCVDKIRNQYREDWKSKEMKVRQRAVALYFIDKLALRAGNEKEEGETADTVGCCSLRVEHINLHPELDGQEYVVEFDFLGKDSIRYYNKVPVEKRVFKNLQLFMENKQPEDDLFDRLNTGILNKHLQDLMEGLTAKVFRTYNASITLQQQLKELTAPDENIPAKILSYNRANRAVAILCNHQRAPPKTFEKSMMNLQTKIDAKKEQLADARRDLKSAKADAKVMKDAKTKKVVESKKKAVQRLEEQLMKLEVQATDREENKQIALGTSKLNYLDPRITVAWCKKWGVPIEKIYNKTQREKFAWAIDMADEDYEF
Outline: (§1)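 pBR322 (100 ng) with recombinant human topo I (0.4 units) in 10 mM Tris-HCl pH 7.9, 150 mM NaCl, 0.1% BSA, 1 mM spermidine, 5% glycerol, 30 min at 37 °C. Stopped with sarcosyl/glycerol/dye and run on 1% agarose/TAE at 15 V for 7 h. EtBr-stained; supercoiled DNA quantified as % inhibition. Relative values are the ratio to the camptothecin control.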

[2] = system: T47D; assay: Cytotoxicity against human T47D cells after 72 hrs by cell counting kit-8 analysis; type: functional, cell-based
Outline: (§2)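 Cells seeded at 2×10^5 or 1×10^5 per well, grown overnight in medium with 10% FBS at 37 °C, 5% CO₂, then FBS-starved 4 h. Graded compound concentrations given for 72 h. CCK-8 then added for 4 h and absorbance read at 450 nm. IC50 from a four-parameter logistic fit; mean ± S.D. of three experiments, each in triplicate.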

[3] = system: MCF-10A; assay: Cytotoxicity against human MCF10A cells after 72 hrs by cell counting kit-8 analysis; type: cell-based; outline: as §2
[4] = biological target: DNA topoisomerase 2-alpha (Homo sapiens) (UniProt P11388); assay: Inhibition of human DNA topoisomerase 2 alpha-mediated DNA relaxation at 100 uM incubated for 30 mins using pBR322 DNA substrate by ethidium bromide dye-based agarose gel electrophoresis
Chain of DNA topoisomerase 2-alpha (Homo sapiens) (P11388 whole entry): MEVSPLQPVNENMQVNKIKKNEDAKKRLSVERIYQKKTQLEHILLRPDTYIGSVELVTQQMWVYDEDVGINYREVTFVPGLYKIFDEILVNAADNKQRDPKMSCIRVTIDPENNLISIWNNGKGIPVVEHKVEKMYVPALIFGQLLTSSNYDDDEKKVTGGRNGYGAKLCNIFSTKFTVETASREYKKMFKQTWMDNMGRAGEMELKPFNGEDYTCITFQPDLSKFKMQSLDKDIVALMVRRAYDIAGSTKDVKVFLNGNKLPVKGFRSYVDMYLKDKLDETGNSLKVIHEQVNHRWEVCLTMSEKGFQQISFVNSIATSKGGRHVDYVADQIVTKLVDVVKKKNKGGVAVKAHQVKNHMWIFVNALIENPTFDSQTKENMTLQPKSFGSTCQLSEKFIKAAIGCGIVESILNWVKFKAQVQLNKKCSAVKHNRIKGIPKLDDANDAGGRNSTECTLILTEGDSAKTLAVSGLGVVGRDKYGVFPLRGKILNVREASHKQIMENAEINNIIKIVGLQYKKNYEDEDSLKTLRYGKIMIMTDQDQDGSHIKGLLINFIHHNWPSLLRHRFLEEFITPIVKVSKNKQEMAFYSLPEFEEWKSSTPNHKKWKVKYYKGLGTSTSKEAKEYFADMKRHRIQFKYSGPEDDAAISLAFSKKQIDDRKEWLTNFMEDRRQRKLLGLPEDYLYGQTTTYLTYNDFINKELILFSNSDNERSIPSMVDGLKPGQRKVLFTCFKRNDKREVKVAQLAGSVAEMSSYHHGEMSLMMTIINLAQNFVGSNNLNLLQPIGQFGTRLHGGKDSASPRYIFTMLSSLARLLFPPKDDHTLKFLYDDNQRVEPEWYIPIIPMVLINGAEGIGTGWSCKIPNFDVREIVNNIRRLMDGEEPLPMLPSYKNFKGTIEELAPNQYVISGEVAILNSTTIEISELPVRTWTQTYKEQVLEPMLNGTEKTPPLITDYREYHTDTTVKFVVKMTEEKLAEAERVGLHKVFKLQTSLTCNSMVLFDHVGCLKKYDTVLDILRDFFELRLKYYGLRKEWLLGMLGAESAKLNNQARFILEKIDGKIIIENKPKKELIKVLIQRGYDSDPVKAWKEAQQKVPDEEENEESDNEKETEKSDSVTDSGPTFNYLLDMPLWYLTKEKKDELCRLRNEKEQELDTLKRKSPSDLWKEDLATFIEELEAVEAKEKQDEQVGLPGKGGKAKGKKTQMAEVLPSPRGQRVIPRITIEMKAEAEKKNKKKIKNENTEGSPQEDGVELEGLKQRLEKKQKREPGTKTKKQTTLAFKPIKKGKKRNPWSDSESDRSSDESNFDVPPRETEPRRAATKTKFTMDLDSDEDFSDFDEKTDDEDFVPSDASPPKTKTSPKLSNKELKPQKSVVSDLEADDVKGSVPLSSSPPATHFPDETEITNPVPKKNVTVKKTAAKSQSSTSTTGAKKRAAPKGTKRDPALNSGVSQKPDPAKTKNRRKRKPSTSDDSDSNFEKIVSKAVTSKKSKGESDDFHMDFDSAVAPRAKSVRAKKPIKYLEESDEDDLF
Outline: (§3)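 Stopped with EDTA and run on 1% agarose/TAE at 25 V for 4 h. EtBr-stained; supercoiled DNA quantified as % inhibition. Relative values are the ratio to the etoposide control.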

[5] = biological target: DNA topoisomerase 2-alpha (Homo sapiens) (UniProt P11388); assay: Inhibition of human DNA topoisomerase 2 alpha-mediated DNA relaxation at 20 uM incubated for 30 mins using pBR322 DNA substrate by ethidium bromide dye-based agarose gel electrophoresis; outline: as §3
[6] = system: HCT-15; assay: Cytotoxicity against human HCT15 cells after 72 hrs by cell counting kit-8 analysis; type: functional, cell-based; details: HCT-15, 72 h; outline: as §2
[7] = biological target: T1, DNA topoisomerase 1 (Homo sapiens); assay: Inhibition of human recombinant DNA topoisomerase 1-mediated DNA relaxation at 100 uM incubated for 30 mins using pBR322 DNA substrate by ethidium bromide dye-based agarose gel electrophoresis; outline: as §1
[8] = biological target: DNA topoisomerase 2-alpha (Homo sapiens) (UniProt P11388); assay: Inhibition of human DNA topoisomerase 2 alpha-mediated DNA relaxation at 20 uM incubated for 30 mins using pBR322 DNA substrate by ethidium bromide dye-based agarose gel electrophoresis relative to control etoposide; outline: as §3
[9] = biological target: DNA topoisomerase 2-alpha (Homo sapiens) (UniProt P11388); assay: Inhibition of human DNA topoisomerase 2 alpha-mediated DNA relaxation at 100 uM incubated for 30 mins using pBR322 DNA substrate by ethidium bromide dye-based agarose gel electrophoresis relative to control etoposide; outline: as §3
[10] = biological target: T1, DNA topoisomerase 1 (Homo sapiens); assay: Inhibition of human recombinant DNA topoisomerase 1-mediated DNA relaxation at 20 uM incubated for 30 mins using pBR322 DNA substrate by ethidium bromide dye-based agarose gel electrophoresis; outline: as §1
[11] = biological target: T1, DNA topoisomerase 1 (Homo sapiens); assay: Inhibition of human recombinant DNA topoisomerase 1-mediated DNA relaxation at 20 uM incubated for 30 mins using pBR322 DNA substrate by ethidium bromide dye-based agarose gel electrophoresis relative to control camptothecin; outline: as §1
[12] = system: DU-145; assay: Cytotoxicity against human DU145 cells after 72 hrs by cell counting kit-8 analysis; type: functional, cell-based; details: DU-145, 72 h; outline: as §2

SMILES: COc1ccc(-c2cc3cc(C)ccc3c(-c3cccc(OCCN(C)C)c3)n2)c(C)c1
- Ratio [1]: 0.05
- IC50 [2]: 0.6 µM
- IC50 [3]: 6.35 µM
- inhibition [4]: 49.6%
- inhibition [5]: 13.2%
- IC50 [6]: 2.2 µM
- inhibition [7]: 3.7%
- Ratio [8]: 0.35
- Ratio [9]: 0.81

SMILES: COc1ccc(-c2cc3cc(C)ccc3c(-c3cccc(OCCCN(C)C)c3)n2)c(C)c1
- Ratio [1]: 0.6
- IC50 [2]: 0.29 µM
- IC50 [3]: 6.07 µM
- inhibition [4]: 40.9%
- inhibition [5]: 10.5%
- IC50 [6]: 0.87 µM
- inhibition [7]: 39.3%
- Ratio [8]: 0.28
- inhibition [10]: 0%
- Ratio [11]: 0
- Ratio [9]: 0.67

SMILES: COc1ccc(-c2cc3ccccc3c(-c3cccc(OCCCN(C)C)c3)n2)cc1
- Ratio [1]: 0.81
- IC50 [2]: 0.16 µM
- IC50 [3]: 10.2 µM
- inhibition [4]: 20.2%
- IC50 [6]: 1.75 µM
- inhibition [7]: 47.9%
- inhibition [10]: 12.1%
- Ratio [11]: 0.38
- Ratio [9]: 0.32

SMILES: COc1ccc(-c2cc3cc(C)ccc3c(-c3ccc(OCCN(C)C)cc3)n2)cc1OC
- Ratio [1]: 1.22
- IC50 [2]: 2.33 µM
- IC50 [3]: 5.31 µM
- inhibition [4]: 75.8%
- inhibition [5]: 15.3%
- IC50 [6]: 0.97 µM
- inhibition [7]: 79.6%
- Ratio [8]: 0.41
- inhibition [10]: 0%
- Ratio [11]: 0
- Ratio [9]: 1.24

SMILES: COc1ccc(-c2cc3ccccc3c(-c3cccc(N)c3)n2)cc1
- Ratio [1]: 0
- IC50 [2]: 0.95 µM
- IC50 [3]: 18.8 µM
- inhibition [4]: 7.7%
- IC50 [6]: 2.35 µM
- inhibition [7]: 0%
- Ratio [9]: 0.12

SMILES: COc1ccc(-c2cc3cc(C)ccc3c(-c3cccc(N)c3)n2)cc1OC
- Ratio [1]: 0.11
- IC50 [2]: 0.45 µM
- IC50 [3]: 5.6 µM
- inhibition [4]: 6.9%
- IC50 [6]: 2.7 µM
- inhibition [7]: 7.2%
- Ratio [9]: 0.11

SMILES: COc1ccc(-c2cc3ccccc3c(-c3ccc(OC)cc3)n2)cc1
- Ratio [1]: 0
- IC50 [2]: 0.85 µM
- IC50 [3]: > 50 µM
- inhibition [4]: 7.4%
- IC50 [6]: 2.79 µM
- inhibition [7]: 0%
- Ratio [9]: 0.11

SMILES: COc1cccc(-c2nc(-c3ccc(OC)c(OC)c3)cc3cc(C)ccc23)c1
- Ratio [1]: 0.05
- IC50 [2]: 7.86 µM
- IC50 [3]: > 50 µM
- inhibition [4]: 0%
- IC50 [6]: 1.84 µM
- inhibition [7]: 2.9%
- IC50 [12]: > 50 µM
- Ratio [9]: 0

SMILES: COc1cccc2c1C(=O)c1c(O)c3c(c(O)c1C2=O)C[C@@](O)(C(=O)CO)C[C@@H]3O[C@H]1C[C@H](N)[C@H](O)[C@H](C)O1 [DOXORUBICIN HYDROCHLORIDE]
- IC50 [3]: 0.93 µM

SMILES: COc1ccc(-c2cc3ccccc3c(-c3cccc(OC)c3)n2)cc1
- Ratio [1]: 0.58
- IC50 [2]: 0.86 µM
- IC50 [3]: > 50 µM
- inhibition [4]: 0%
- IC50 [6]: 1.3 µM
- inhibition [7]: 43.2%
- inhibition [10]: 0%
- Ratio [11]: 0
- IC50 [12]: > 50 µM
- Ratio [9]: 0

SMILES: COc1cc(OC)cc(-c2cc3cc(OC)c(OC)cc3c(-c3cccc(O)c3)n2)c1
- Ratio [1]: 0.06
- IC50 [2]: 3.92 µM
- IC50 [3]: 5.9 µM
- inhibition [4]: 0%
- IC50 [6]: 0.54 µM
- inhibition [7]: 4.6%
- IC50 [12]: 8.12 µM
- Ratio [9]: 0

SMILES: COc1cc(OC)cc(-c2cc3ccccc3c(-c3cccc(OC)c3)n2)c1
- Ratio [1]: 0
- IC50 [2]: 1.12 µM
- IC50 [3]: > 50 µM
- inhibition [4]: 16.7%
- IC50 [6]: 1.17 µM
- inhibition [7]: 0%
- Ratio [9]: 0.26

SMILES: COc1ccc(-c2nc(-c3ccc(OC)c(OC)c3)cc3cc(C)ccc23)cc1
- Ratio [1]: 0.04
- IC50 [2]: 3.34 µM
- IC50 [3]: > 50 µM
- inhibition [4]: 0%
- IC50 [6]: 28.7 µM
- inhibition [7]: 2.3%
- IC50 [12]: > 50 µM
- Ratio [9]: 0

SMILES: COc1ccc(-c2cc3ccccc3c(-c3cccc(O)c3)n2)cc1
- Ratio [1]: 0.12
- IC50 [2]: 0.58 µM
- IC50 [3]: 7.83 µM
- inhibition [4]: 84.3%
- inhibition [5]: 0%
- IC50 [6]: 1.2 µM
- inhibition [7]: 9.4%
- Ratio [8]: 0
- IC50 [12]: 5.36 µM
- Ratio [9]: 1.07

SMILES: COc1ccc(-c2cc3ccccc3c(-c3ccc(O)cc3)n2)cc1
- Ratio [1]: 0.09
- IC50 [2]: 1.22 µM
- IC50 [3]: > 50 µM
- inhibition [4]: 0%
- IC50 [6]: > 50 µM
- inhibition [7]: 6.7%
- IC50 [12]: > 50 µM
- Ratio [9]: 0

SMILES: COc1ccc(-c2cc3cc(C)ccc3c(-c3cccc(O)c3)n2)cc1OC
- Ratio [1]: 0.03
- IC50 [2]: 4.34 µM
- IC50 [3]: 13.5 µM
- inhibition [4]: 34.5%
- inhibition [5]: 0.4%
- IC50 [6]: 0.37 µM
- inhibition [7]: 1.7%
- Ratio [8]: 0.01
- IC50 [12]: 6.51 µM
- Ratio [9]: 0.38

SMILES: COc1ccc(-c2cc3cc(C)ccc3c(-c3ccc(O)cc3)n2)cc1OC
- Ratio [1]: 0.005
- IC50 [2]: 4.42 µM
- IC50 [3]: 18.1 µM
- inhibition [4]: 36.5%
- inhibition [5]: 0%
- IC50 [6]: 2.52 µM
- inhibition [7]: 0.3%
- Ratio [8]: 0
- IC50 [12]: 5.98 µM
- Ratio [9]: 0.4

SMILES: COc1cc(OC)cc(-c2cc3ccccc3c(-c3cccc(N)c3)n2)c1
- Ratio [1]: 0
- IC50 [2]: 0.98 µM
- IC50 [3]: > 50 µM
- inhibition [4]: 23.6%
- IC50 [6]: 4.08 µM
- inhibition [7]: 0%
- Ratio [9]: 0.37
